The values below come from PubChem BioAssay.

Experiment [1] is described as follows: Her2 expression decrease, cell viability multiplex – SKBR3 breast tumor cells, AlphaScreen, ATP viability, primary screen (AID 461;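 active = Her2 level under about 52% in both replicate screens, with viability over 70% of control, limit read from the data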;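 as to Her2 level: lower value means less Her2 protein in the cells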;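 as to viability: percent of carrier control wells set as 100% viability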). The following applies: SKBR3 Her2 protein level, 18-24 h, measured here: SKBR3 viability, ATP luminescence, at 10 µM.
The target of experiment [2] is Receptor tyrosine-protein kinase erbB-2 (Homo sapiens) (UniProt P04626). Described as above. The note with it: 18-24 h, at 10 µM, stronger effect = lower value.
Sequence of Receptor tyrosine-protein kinase erbB-2 (Homo sapiens) (P04626 whole entry, looked up): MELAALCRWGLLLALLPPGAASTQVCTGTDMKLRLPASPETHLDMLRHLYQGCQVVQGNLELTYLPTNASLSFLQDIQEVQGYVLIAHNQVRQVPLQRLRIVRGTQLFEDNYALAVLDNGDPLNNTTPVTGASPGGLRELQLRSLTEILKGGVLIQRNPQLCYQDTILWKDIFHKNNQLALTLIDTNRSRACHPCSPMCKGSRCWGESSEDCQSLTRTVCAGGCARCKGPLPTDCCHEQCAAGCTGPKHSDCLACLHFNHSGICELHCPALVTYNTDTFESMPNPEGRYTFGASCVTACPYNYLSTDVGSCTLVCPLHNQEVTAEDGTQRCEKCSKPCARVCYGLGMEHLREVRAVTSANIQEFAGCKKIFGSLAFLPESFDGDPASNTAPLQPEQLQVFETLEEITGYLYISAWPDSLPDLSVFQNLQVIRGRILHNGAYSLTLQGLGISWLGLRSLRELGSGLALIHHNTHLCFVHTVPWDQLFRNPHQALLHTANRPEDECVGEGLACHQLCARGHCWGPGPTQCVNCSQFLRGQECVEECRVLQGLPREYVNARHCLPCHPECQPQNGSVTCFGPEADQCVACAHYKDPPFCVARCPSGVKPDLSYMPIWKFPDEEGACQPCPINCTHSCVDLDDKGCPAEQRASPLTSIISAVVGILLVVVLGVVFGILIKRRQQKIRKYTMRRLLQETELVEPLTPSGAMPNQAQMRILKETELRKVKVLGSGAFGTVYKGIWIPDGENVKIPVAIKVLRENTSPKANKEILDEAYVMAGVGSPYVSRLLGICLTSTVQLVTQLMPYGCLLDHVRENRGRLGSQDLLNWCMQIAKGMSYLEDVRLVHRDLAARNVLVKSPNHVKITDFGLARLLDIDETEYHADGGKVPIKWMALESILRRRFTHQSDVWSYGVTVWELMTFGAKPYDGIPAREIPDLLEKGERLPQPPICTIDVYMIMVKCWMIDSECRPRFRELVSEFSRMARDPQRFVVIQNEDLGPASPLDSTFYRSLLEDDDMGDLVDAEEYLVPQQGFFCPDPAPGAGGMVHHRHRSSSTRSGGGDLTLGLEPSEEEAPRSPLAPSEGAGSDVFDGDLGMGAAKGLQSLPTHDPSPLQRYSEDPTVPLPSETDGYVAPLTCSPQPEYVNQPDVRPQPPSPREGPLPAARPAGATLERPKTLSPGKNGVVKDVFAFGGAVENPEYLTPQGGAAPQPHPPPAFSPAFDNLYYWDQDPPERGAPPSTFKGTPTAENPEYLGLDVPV
Experiment [3] in a line: reduced viability of SK-BR-3 breast cancer cells – cell-based, 24 h, human, pilot screen (AID 572;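 active = viability at or below 10% of carrier control in both of two separate runs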;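 also: compound exposure lasted between 18 and 24 h rather than exactly 24 h; 100% = carrier-treated control wells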). The note with it: SK-BR-3 viability, CellTiter-Glo luminescence, at 10 µM, stronger effect = lower value.
The nature of experiment [4]: HUVEC growth inhibition – cell-based, human, primary screen (AID 575;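 active = viability at or below 30% in both replicate assays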;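 also: 100% = median of untreated cell wells with 0.1% DMSO on each plate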). The following applies: HUVEC proliferation, CellTiter-Glo luminescence, 72 h; at 10 µM; stronger effect = lower value. The gist of the method: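 system = HUVEC primary cells | amount = 1250 cells/well | buffer or medium = supplemented EBM, 2% fetal bovine serum | dosing = single-point 10 µM, DMSO 0.1% final | times = 72 h compound incubation | detection = CTG luminescence | read-out = % viability relative to median vehicle-well signal on each plate | control set = vehicle and MePR control wells | format = collagen-coated 384-well format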
Background: ATP-based viability assays read luminescence as a measure of living cells.

A short description of experiment [5]: H69AR cell proliferation blockers – human, duplicate replicates, primary screen (AID 580;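 active = viability at or under a set limit in both replicates, limit being median viability minus 3 SD, cut at about 48% in these data, passing the limit was not always enough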;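 also: 100% = mean luminescence of untreated wells and 0% = no signal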). The note with it: H69AR lung tumor cells viability, ATP luminescence, 72 h; at 10 µM; stronger effect = lower value.
Experiment [6] can be described thus: MRP1 drug-resistance reversers in H69AR cells – cell-based, doxorubicin co-treatment, pilot screen (AID 601;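 active = viability loss from added drug above about 55%, and viability with drug at most 40%, in both replicates, limit read from the data, passing the limit was not always enough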). The note with it: CellTiter-Glo, 72 h, at 10 µM; for differential viability (reversal): stronger effect = higher value.
Experiment [7] is described as follows: yeast transport mutant growth inhibition pilot in 384-well plates, post-Golgi transport modulator project (AID 636; in the data active = inhibition above about 31%). The note with it: absorbance 615 nm, about 18 h, stronger effect = higher value.
A short description of experiment [8]: growth suppression of yeast trafficking mutant, preliminary HTS, modulators of trafficking downstream of Golgi apparatus project, 1536-format plate, OD 615 nm (AID 637). The note with it: yeast transport mutant growth, absorbance 615 nm, 18 h; stronger effect = higher value.
Where [9] appears, read: H69AR cells + 2 uM doxorubicin, measured here: viability with 2 uM doxorubicin, stronger effect = lower value.
Where [10] appears, read: H69AR cells, compound alone cytotoxicity.

The source made the active and inactive calls. Rule as the data show it, unless noted: active = inhibition above about 30%; inactive = the rest.

Usually viability stands for a read-out of living cells in per cent, often relative to untreated cells. The inhibition is the relative decrease from the control value, in per cent. `CCS(=O)(=O)Nc1ccc(C(=O)CC2(O)C(=O)Nc3ccccc32)cc1` (stereo not given): the viability in experiment [1] is 105%; in experiment [3], 105% (inactive); in experiment [4], 90.3% (inactive); in experiment [5] it was 89.5% (inactive); in experiment [6] (setting [9]), 97.3%; in experiment [6] (setting [10]), 89.5%. Besides, the Her2 level in experiment [2] was 91% (inactive). In experiment [6] (H69AR cells + 2 uM doxorubicin), the differential viability (reversal) is -7.81% (inactive). The figures for the inhibition in experiment [7] and in experiment [8] were -5.87% (inactive) and 2.13% (inactive), respectively.
For `CCOC(=O)c1c(NCc2ccc3c(c2)OCO3)c2ccccc2[nH]c1=O`, the viability in experiment [1] was 100%; in experiment [3] it was 100% (inactive); in experiment [4], 100% (inactive); in experiment [5] it was 87.3% (inactive); in experiment [6] (setting [9]), 93.1%; in experiment [6] (setting [10]) it was 87.3%. For the same compound, the Her2 level in experiment [2] is 69.5% (inactive). Further, the differential viability (reversal) in experiment [6] (H69AR cells + 2 uM doxorubicin) is -5.86% (inactive). The inhibition in experiment [7] was -8.78% (inactive); in experiment [8], 1.33% (inactive).
Consider `Cc1ccc(O)c(C(CC(=O)N2CCCC2)c2ccccc2)c1` (stereo not given), for which the viability was 89% in experiment [1]; 89% (inactive) in experiment [3]; 92.4% (inactive) in experiment [4]; 94.8% (inactive) in experiment [5]; 82.5% in experiment [6] (setting [9]); 94.8% in experiment [6] (setting [10]). In addition, the Her2 level in experiment [2] is 101% (inactive). The differential viability (reversal) in experiment [6] (H69AR cells + 2 uM doxorubicin) was 12.3% (inactive). Besides, the values for the inhibition in experiment [7] and in experiment [8] were -0.38% (inactive) and -6.83% (inactive), respectively.
For `CCOC(=O)C1CCN(C(=O)c2ccc(Cl)c(Cl)c2)CC1`, the viability in experiment [1] is 75.5%; in experiment [3], 75.5% (inactive); in experiment [4], 94.3% (inactive); in experiment [5], 102% (inactive); in experiment [6] (setting [9]), 96.3%; in experiment [6] (setting [10]), 102%. Further, in experiment [2], the Her2 level is 105% (inactive). The differential viability (reversal) in experiment [6] (H69AR cells + 2 uM doxorubicin) was 5.88% (inactive). Further, the values for the inhibition in experiment [7] and in experiment [8] were 3.65% (inactive) and -2.3% (inactive), respectively.
Take `COc1cccc(OC)c1C(=O)Nc1ccc(CN2CCCCC2)cc1`: the viability is 98.5% in experiment [1]; 98.5% (inactive) in experiment [3]; 102% (inactive) in experiment [4]; 89.4% (inactive) in experiment [5]; 80.4% in experiment [6] (setting [9]); 89.4% in experiment [6] (setting [10]). Further, the Her2 level in experiment [2] is 84% (inactive). Besides, in experiment [6] (H69AR cells + 2 uM doxorubicin), the differential viability (reversal) was 8.96% (inactive). The figures for the inhibition in experiment [7] and in experiment [8] were -0.66% (inactive) and -2.06% (inactive), respectively.
For the compound `Cc1ccc(-n2c(Cc3cccn3C)nnc2SCC(=O)NCc2ccc3c(c2)OCO3)cc1`, the viability in experiment [1] is 97.5%; in experiment [3] it was 97.5% (inactive); in experiment [4] it was 88.2% (inactive); in experiment [5], 85.8% (inactive); in experiment [6] (setting [9]), 80.7%; in experiment [6] (setting [10]), 85.8%. For the same compound, in experiment [2], the Her2 level was 89% (inactive). In addition, the differential viability (reversal) in experiment [6] (H69AR cells + 2 uM doxorubicin) is 5.04% (inactive). The inhibition in experiment [7] is -5.07% (inactive); in experiment [8], -4.59% (inactive).
On to `NC(=O)c1ccccc1NC(=O)CCCN1C(=O)CCC1=O`, for which the viability in experiment [1] is 101%; in experiment [3] it was 101% (inactive); in experiment [4], 92.9% (inactive); in experiment [5] it was 95.6% (inactive); in experiment [6] (setting [9]), 85%; in experiment [6] (setting [10]) it was 95.6%. Besides, the Her2 level in experiment [2] was 83.5% (inactive). For the same compound, the differential viability (reversal) in experiment [6] (H69AR cells + 2 uM doxorubicin) is 10.6% (inactive). Also, the inhibition in experiment [7] is -6.89% (inactive); in experiment [8], -1.9% (inactive).
Regarding `CCn1nnnc1SCC(=O)Nc1nnc(C(C)C)s1`, the viability in experiment [1] is 88.5%; in experiment [3], 88.5% (inactive); in experiment [4], 103% (inactive); in experiment [5], 92.2% (inactive); in experiment [6] (setting [9]), 89.8%; in experiment [6] (setting [10]), 92.2%. In experiment [2], the Her2 level is 84.5% (inactive). In addition, in experiment [6] (H69AR cells + 2 uM doxorubicin), the differential viability (reversal) is 2.35% (inactive). In addition, the inhibition in experiment [7] was -4.4% (inactive); in experiment [8], 3.11% (inactive).
As for `Cc1cc(C(=O)NCc2ccc(S(N)(=O)=O)cc2)cs1`, the viability in experiment [1] is 84.5%; in experiment [3] it was 84.5% (inactive); in experiment [4], 105% (inactive); in experiment [5] it was 104% (inactive); in experiment [6] (setting [9]) it was 90.7%; in experiment [6] (setting [10]), 104%. Besides, the Her2 level in experiment [2] is 87.5% (inactive). For the same compound, the differential viability (reversal) in experiment [6] (H69AR cells + 2 uM doxorubicin) was 13% (inactive). Moreover, the inhibition in experiment [7] is -5.73% (inactive); in experiment [8], 4.1% (inactive).
Regarding `Cc1cc(=O)n2nc(-c3ccccc3)sc2n1`, the viability is 101% in experiment [1]; 101% (inactive) in experiment [3]; 97.2% (inactive) in experiment [4]; 92.3% (inactive) in experiment [5]; 87.8% in experiment [6] (setting [9]); 92.3% in experiment [6] (setting [10]). Besides, in experiment [2], the Her2 level is 92.5% (inactive). Also, the differential viability (reversal) in experiment [6] (H69AR cells + 2 uM doxorubicin) was 4.42% (inactive). In addition, the inhibition in experiment [7] was -3.73% (inactive); in experiment [8], 1.11% (inactive).
With `CCOc1ccccc1-c1nc(-c2ccc(NC(=O)Cc3ccccc3OC)cc2)no1`, the viability in experiment [1] is 90.5%; in experiment [3], 90.5% (inactive); in experiment [4], 75.3% (inactive); in experiment [5], 88.6% (inactive); in experiment [6] (setting [9]) it was 83.3%; in experiment [6] (setting [10]), 88.6%. Besides, the Her2 level in experiment [2] is 114% (inactive). Moreover, the differential viability (reversal) in experiment [6] (H69AR cells + 2 uM doxorubicin) was 5.33% (inactive). In addition, the inhibition was 0.93% (inactive) in experiment [7] and -5.81% (inactive) in experiment [8].
In the case of `COc1ccc(-n2c(Cc3cccn3C)nnc2SCC(=O)Nc2cccc(OC)c2)cc1`, the viability in experiment [1] was 106%; in experiment [3] it was 106% (inactive); in experiment [4] it was 80.9% (inactive); in experiment [5], 98% (inactive); in experiment [6] (setting [9]), 97.1%; in experiment [6] (setting [10]) it was 98%. The Her2 level in experiment [2] was 97.5% (inactive). Further, the differential viability (reversal) in experiment [6] (H69AR cells + 2 uM doxorubicin) was 0.895% (inactive). In addition, the figures for the inhibition in experiment [7] and in experiment [8] were 1.79% (inactive) and 0% (inactive), respectively.
Take `CCOC(=O)C1C2C=CC3(CN(c4cccc(Cl)c4)C(=O)C13)O2` (stereo not given): the viability in experiment [1] is 86%; in experiment [3], 86% (inactive); in experiment [4], 91.2% (inactive); in experiment [5], 97.5% (inactive); in experiment [6] (setting [9]), 96.3%; in experiment [6] (setting [10]), 97.5%. Further, the Her2 level in experiment [2] was 80% (inactive). For the same compound, the differential viability (reversal) in experiment [6] (H69AR cells + 2 uM doxorubicin) was 1.17% (inactive). In addition, the figures for the inhibition in experiment [7] and in experiment [8] were -4.4% (inactive) and 0.17% (inactive), respectively.
As to `Cc1nc(Nc2nc(=O)c3ccccc3n2C)nc2c(C)cccc12`, the viability was 122% in experiment [1]; 122% (inactive) in experiment [3]; 89.5% (inactive) in experiment [4]; 86.1% (inactive) in experiment [5]; 99% in experiment [6] (setting [9]); 86.1% in experiment [6] (setting [10]). Also, the Her2 level in experiment [2] was 98% (inactive). The differential viability (reversal) in experiment [6] (H69AR cells + 2 uM doxorubicin) is -12.9% (inactive). In addition, the figures for the inhibition in experiment [7] and in experiment [8] were -2.89% (inactive) and 2.54% (inactive), respectively.
Turning to `O=C(NC1CCCCC1)c1cc2nc(-c3ccco3)cc(C(F)(F)F)n2n1`, the viability in experiment [1] is 81.5%; in experiment [3], 81.5% (inactive); in experiment [4] it was 106% (inactive); in experiment [5], 80.2% (inactive); in experiment [6] (setting [9]), 83.2%; in experiment [6] (setting [10]) it was 80.2%. The Her2 level in experiment [2] is 93% (inactive). Besides, the differential viability (reversal) in experiment [6] (H69AR cells + 2 uM doxorubicin) was -2.98% (inactive). For the same compound, the inhibition in experiment [7] was -2.08% (inactive); in experiment [8], 2.79% (inactive).
Regarding `CC(C)Cn1c(=O)c(C2=NS(=O)(=O)c3ccccc3N2)c(O)c2ccccc21`, the viability in experiment [1] was 118%; in experiment [3], 118% (inactive); in experiment [4] it was 97% (inactive); in experiment [5], 98.1% (inactive); in experiment [6] (setting [9]) it was 99%; in experiment [6] (setting [10]), 98.1%. For the same compound, the Her2 level in experiment [2] is 86.5% (inactive). Further, the differential viability (reversal) in experiment [6] (H69AR cells + 2 uM doxorubicin) was -0.935% (inactive). The inhibition in experiment [7] was -2.21% (inactive); in experiment [8] it was 1.8% (inactive).
